The M2OR odorant receptor database

Assays:
Settings in all cases: stereoisomer not certain
UniProt Q8VGC6 = molecular target: T1, UniProt Q8VGC6
T1 sequence (whole entry): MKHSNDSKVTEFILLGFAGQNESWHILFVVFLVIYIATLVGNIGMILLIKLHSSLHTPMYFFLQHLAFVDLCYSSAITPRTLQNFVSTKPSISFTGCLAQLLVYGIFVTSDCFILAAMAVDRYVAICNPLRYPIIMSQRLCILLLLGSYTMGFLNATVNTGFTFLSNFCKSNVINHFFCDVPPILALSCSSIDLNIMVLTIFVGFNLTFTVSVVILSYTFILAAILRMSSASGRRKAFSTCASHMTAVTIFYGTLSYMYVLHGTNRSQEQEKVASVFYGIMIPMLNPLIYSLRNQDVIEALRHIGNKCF
How it was run: (§1)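 Transient luciferase assays in mammalian cell lines were common, though methods varied by source. The values come from published papers and their supplementary material, with extra details from the original authors when needed. Responsive refers to a measured signal the original authors judged statistically different from baseline, and non-responsive (inactive) to the remainder.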

UniProt Q8VGD7 = molecular target: T2, UniProt Q8VGD7
T2 sequence (whole entry): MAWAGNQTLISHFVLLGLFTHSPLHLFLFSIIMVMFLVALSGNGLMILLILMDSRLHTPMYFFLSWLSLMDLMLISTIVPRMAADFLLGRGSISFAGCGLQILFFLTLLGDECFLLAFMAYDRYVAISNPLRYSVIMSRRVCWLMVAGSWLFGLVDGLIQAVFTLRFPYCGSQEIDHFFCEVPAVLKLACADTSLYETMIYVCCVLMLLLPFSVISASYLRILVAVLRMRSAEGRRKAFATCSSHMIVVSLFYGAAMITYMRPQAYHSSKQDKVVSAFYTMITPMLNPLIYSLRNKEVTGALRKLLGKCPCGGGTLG
How it was run: as §1

UniProt Q8VGH1 = molecular target: T3, UniProt Q8VGH1
T3 sequence (whole entry): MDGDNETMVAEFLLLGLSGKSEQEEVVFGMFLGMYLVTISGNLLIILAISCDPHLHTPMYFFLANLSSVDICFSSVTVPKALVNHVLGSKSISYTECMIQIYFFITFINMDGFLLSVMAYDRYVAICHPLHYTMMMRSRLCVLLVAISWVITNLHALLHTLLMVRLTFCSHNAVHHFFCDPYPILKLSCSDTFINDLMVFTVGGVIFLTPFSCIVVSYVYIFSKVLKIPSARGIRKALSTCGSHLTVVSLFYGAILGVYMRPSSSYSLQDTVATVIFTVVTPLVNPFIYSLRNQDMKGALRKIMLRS
How it was run: as §1

UniProt Q8VGJ1 = molecular target: T4, UniProt Q8VGJ1
T4 sequence (whole entry): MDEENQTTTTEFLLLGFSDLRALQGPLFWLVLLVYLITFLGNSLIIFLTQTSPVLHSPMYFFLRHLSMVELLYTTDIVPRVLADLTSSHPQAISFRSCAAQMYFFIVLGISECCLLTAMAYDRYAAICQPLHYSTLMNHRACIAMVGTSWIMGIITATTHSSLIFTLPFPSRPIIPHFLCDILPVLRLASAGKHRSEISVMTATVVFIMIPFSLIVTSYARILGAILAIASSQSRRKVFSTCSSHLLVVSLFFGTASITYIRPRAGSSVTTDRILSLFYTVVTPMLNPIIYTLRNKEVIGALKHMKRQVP
How it was run: as §1

UniProt Q8VGJ3 = molecular target: T5, UniProt Q8VGJ3
T5 sequence (whole entry): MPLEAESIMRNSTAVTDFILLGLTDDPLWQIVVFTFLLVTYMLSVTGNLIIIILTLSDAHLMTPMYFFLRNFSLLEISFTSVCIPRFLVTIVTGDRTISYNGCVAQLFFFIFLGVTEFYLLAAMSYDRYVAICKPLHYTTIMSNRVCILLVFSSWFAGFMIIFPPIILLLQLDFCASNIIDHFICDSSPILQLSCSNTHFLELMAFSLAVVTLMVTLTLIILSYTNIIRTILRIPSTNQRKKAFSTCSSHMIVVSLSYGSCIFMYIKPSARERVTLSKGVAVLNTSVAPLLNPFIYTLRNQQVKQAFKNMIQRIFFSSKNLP
How it was run: as §1

UniProt Q8VGJ5 = molecular target: T6, UniProt Q8VGJ5
T6 sequence (whole entry): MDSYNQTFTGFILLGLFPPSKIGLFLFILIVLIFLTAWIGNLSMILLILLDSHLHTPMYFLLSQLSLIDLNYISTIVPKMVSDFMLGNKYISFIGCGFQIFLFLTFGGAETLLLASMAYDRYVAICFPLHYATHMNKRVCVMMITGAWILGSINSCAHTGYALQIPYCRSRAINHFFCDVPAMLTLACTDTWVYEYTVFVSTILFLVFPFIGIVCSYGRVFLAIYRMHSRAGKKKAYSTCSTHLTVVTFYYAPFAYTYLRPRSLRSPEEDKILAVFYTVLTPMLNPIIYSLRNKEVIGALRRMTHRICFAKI
How it was run: as §1

UniProt Q8VGL0 = molecular target: T7, UniProt Q8VGL0
T7 sequence (whole entry): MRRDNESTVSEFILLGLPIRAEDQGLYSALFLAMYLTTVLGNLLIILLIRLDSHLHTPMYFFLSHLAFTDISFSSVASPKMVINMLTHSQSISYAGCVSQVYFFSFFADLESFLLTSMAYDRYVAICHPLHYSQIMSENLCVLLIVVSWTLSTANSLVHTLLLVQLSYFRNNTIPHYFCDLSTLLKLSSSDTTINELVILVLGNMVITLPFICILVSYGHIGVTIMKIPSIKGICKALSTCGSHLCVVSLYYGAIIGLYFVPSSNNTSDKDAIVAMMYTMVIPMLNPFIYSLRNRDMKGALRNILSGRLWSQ
How it was run: as §1

UniProt Q8VGL7 = molecular target: T8, UniProt Q8VGL7
T8 sequence (whole entry): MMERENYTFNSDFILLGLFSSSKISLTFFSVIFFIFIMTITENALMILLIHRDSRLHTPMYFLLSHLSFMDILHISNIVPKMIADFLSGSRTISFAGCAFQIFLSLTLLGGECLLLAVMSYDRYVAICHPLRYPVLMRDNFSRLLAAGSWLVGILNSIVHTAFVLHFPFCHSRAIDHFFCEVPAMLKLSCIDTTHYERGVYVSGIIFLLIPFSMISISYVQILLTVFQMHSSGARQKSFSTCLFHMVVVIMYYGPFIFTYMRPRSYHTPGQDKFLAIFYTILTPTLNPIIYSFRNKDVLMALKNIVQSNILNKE
How it was run: as §1

UniProt Q8VGM2 = molecular target: T9, UniProt Q8VGM2
T9 sequence (whole entry): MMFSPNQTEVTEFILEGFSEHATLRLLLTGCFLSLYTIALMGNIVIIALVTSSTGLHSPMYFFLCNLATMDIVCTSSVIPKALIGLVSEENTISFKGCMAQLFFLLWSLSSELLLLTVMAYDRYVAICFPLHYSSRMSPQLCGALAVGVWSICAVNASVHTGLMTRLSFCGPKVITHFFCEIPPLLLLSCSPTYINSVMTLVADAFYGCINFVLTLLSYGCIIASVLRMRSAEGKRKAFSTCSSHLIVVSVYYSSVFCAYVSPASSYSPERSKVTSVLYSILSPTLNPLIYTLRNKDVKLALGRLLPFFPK
How it was run: as §1

UniProt Q8VGP6 = molecular target: T10, UniProt Q8VGP6
T10 sequence (whole entry): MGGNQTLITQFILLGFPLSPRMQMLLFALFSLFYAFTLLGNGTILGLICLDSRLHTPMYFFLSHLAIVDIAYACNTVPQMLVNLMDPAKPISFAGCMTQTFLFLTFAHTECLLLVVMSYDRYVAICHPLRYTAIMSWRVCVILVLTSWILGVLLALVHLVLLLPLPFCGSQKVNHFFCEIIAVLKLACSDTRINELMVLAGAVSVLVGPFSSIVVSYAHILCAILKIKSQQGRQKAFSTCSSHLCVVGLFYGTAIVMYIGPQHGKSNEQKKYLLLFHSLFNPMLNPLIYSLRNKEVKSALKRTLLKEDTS
How it was run: as §1

UniProt Q8VGQ3 = molecular target: T11, UniProt Q8VGQ3
T11 sequence (whole entry): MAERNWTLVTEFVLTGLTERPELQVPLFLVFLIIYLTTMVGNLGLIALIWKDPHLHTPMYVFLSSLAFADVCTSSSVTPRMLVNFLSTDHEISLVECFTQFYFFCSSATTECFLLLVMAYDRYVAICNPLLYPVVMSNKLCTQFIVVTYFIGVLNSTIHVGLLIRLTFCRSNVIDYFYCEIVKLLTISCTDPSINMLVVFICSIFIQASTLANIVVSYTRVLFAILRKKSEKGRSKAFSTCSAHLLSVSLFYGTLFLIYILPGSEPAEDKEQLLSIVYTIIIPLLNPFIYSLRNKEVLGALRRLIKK
How it was run: as §1

UniProt Q8VGT4 = molecular target: T12, UniProt Q8VGT4
T12 sequence (whole entry): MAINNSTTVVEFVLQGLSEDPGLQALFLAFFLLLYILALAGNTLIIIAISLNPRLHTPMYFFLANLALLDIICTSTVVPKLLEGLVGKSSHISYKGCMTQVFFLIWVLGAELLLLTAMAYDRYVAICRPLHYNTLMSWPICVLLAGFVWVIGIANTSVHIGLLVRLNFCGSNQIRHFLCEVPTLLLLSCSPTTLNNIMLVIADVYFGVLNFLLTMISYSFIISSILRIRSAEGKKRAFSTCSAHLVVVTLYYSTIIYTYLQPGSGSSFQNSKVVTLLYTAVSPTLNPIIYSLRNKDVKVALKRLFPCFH
How it was run: as §1

UniProt Q8VGU3 = molecular target: T13, UniProt Q8VGU3
T13 sequence (whole entry): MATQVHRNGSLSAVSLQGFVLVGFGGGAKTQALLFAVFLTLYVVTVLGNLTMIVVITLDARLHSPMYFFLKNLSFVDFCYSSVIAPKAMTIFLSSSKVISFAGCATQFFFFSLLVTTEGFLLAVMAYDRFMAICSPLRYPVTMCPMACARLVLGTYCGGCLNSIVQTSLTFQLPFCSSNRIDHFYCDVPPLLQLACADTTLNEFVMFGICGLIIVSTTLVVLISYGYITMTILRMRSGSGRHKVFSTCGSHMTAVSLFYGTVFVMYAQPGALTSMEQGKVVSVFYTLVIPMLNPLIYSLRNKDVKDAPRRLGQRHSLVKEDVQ
How it was run: as §1

UniProt Q8VGV1 = molecular target: T14, UniProt Q8VGV1
T14 sequence (whole entry): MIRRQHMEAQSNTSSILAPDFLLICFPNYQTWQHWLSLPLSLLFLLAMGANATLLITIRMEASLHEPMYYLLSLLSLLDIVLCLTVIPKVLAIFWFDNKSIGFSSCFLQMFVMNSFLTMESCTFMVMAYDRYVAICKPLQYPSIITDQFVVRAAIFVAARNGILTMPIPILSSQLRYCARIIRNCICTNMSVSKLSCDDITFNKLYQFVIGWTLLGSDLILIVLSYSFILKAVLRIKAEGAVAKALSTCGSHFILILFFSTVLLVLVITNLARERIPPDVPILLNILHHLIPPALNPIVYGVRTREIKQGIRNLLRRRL
How it was run: as §1

UniProt Q8VGV7 = molecular target: T15, UniProt Q8VGV7
T15 sequence (whole entry): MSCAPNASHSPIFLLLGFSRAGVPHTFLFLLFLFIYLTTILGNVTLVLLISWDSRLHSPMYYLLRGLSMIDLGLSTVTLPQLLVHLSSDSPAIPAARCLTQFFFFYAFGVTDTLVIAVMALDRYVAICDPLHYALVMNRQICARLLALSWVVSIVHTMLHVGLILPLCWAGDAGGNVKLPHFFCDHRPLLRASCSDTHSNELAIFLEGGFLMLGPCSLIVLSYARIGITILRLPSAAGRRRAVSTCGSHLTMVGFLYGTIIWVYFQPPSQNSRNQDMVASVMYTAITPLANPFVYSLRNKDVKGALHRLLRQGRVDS
How it was run: as §1

UniProt Q8VGX3 = molecular target: T16, UniProt Q8VGX3
T16 sequence (whole entry): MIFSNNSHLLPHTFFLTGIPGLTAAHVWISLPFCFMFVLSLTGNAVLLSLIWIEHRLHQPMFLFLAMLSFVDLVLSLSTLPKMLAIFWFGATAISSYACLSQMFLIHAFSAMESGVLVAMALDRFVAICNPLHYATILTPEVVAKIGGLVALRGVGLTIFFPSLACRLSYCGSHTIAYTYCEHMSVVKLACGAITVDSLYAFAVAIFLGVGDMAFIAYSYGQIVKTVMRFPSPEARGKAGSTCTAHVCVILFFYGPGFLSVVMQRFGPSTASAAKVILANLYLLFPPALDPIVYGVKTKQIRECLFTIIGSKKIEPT
How it was run: as §1

UniProt Q8VGX5 = molecular target: T17, UniProt Q8VGX5
T17 sequence (whole entry): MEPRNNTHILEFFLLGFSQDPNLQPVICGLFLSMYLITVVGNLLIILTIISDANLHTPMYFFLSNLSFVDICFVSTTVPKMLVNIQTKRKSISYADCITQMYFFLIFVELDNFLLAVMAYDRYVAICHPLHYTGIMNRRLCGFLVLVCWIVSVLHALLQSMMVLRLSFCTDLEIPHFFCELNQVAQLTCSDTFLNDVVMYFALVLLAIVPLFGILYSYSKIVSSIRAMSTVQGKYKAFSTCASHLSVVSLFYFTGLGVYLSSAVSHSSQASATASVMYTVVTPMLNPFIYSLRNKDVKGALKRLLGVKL
How it was run: as §1

UniProt Q8VGW5 = molecular target: T18, UniProt Q8VGW5
T18 sequence (whole entry): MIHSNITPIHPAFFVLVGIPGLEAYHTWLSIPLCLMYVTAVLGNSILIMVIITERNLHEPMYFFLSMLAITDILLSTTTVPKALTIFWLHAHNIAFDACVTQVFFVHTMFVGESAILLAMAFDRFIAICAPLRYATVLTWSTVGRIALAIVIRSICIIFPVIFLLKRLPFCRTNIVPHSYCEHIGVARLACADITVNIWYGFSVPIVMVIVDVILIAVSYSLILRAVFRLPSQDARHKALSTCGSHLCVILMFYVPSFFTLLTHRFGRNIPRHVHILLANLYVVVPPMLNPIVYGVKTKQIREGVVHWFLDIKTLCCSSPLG
How it was run: as §1
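Note: active if original authors judged signal statistically different from baseline.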

SMILES	odorant receptor agonist call (UniProt Q8VGC6)	odorant receptor agonist call (UniProt Q8VGD7)	odorant receptor agonist call (UniProt Q8VGH1)	odorant receptor agonist call (UniProt Q8VGJ1)	odorant receptor agonist call (UniProt Q8VGJ3)	odorant receptor agonist call (UniProt Q8VGJ5)	odorant receptor agonist call (UniProt Q8VGL0)	odorant receptor agonist call (UniProt Q8VGL7)	odorant receptor agonist call (UniProt Q8VGM2)	odorant receptor agonist call (UniProt Q8VGP6)	odorant receptor agonist call (UniProt Q8VGQ3)	odorant receptor agonist call (UniProt Q8VGT4)	odorant receptor agonist call (UniProt Q8VGU3)	odorant receptor agonist call (UniProt Q8VGV1)	odorant receptor agonist call (UniProt Q8VGV7)	odorant receptor agonist call (UniProt Q8VGX3)	odorant receptor agonist call (UniProt Q8VGX5)	odorant receptor agonist call (UniProt Q8VGW5)
CC(=O)Oc1ccccc1	active	inactive	inactive	inactive	inactive	inactive	inactive	inactive	inactive	inactive	inactive	inactive	inactive	inactive	inactive	inactive	active	–
CCCCCCCC(=O)[O-].[H+]	inactive	inactive	inactive	inactive	–	inactive	inactive	inactive	inactive	inactive	inactive	inactive	–	active	–	–	inactive	inactive
